# Screening data as filed in PubChem BioAssay.
# HKDC1 activator: activators of human hexokinase HKDC1 | recombinant HKDC1, G6PDH/diaphorase resazurin fluorescence; stronger effect = lower value | activity change, negative = activation, % at 20 µM | 0.056% of 340,000 active | AID 493187;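 active = activation of 40% or more at 20 µM, a change of -40% or lower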
# Target sequence (Q2TB90 whole entry, looked up): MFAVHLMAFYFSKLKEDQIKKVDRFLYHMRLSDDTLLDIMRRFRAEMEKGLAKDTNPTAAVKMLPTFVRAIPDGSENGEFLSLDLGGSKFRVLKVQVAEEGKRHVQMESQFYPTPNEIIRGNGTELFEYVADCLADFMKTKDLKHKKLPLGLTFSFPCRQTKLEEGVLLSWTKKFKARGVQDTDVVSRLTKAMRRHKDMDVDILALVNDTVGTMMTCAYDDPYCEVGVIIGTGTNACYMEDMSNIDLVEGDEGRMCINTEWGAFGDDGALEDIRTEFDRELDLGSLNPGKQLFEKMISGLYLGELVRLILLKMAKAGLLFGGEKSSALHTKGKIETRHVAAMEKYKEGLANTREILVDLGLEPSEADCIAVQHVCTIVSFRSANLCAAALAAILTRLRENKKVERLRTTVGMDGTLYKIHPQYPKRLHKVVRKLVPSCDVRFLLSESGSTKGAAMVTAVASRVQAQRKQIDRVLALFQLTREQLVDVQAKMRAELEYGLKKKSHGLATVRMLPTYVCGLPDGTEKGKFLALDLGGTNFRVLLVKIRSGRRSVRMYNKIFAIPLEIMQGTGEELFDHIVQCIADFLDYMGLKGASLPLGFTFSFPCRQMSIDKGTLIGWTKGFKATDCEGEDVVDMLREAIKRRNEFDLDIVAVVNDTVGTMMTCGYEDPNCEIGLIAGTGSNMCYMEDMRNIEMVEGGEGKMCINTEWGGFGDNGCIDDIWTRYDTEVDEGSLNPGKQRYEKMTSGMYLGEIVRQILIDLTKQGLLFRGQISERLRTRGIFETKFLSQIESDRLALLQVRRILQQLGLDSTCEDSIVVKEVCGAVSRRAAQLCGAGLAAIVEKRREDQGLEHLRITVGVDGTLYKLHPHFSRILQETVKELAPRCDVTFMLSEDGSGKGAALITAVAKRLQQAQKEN
#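 Signal: coupled resazurin-to-resorufin fluorescence, Ex 525/Em 613 nm. Test system: in-house human HKDC1 enzyme, G6PDH and diaphorase coupling enzymes. Quantity: HKDC1 5 µg/mL. Timing: 90 min reaction at room temperature, dark.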
# * = called active by the depositor. Only a sample is shown.
SMILES,HKDC1 activator
CC1=C(SCc2ccccc2)C(=O)c2ccccc2C1=O,44.0
O=S(=O)(NC1c2cccc3cccc(c23)C1N1CCN(CCO)CC1)c1ccccc1 (stereo not drawn),-66.1*
COc1ccc(C2=CC3=C(Br)C(=O)C(C)(OC(=O)c4cccs4)C(=O)C3=CO2)cc1 (stereo not drawn),50.0
CCN(CC)c1ccc(/C=N/NC(=O)c2cccc(S(=O)(=O)Nc3ccccc3OC)c2)c(O)c1,-43.1*
COc1cc(/C=C2\SC(=Nc3ccc(Cl)c(C(=O)O)c3)NC2=O)c(Br)c(Br)c1O,40.4
Cc1cc2cc(CCNC(=O)c3ccc(S(=O)(=O)N4CCCC4)cc3)c(=O)[nH]c2cc1C,41.4
CCC[n+]1c2ccccc2cc2ccccc21,36.5
NC1=CC(=O)C(=O)c2ccccc21,49.4
CSc1nc(N(CCO)CCO)c2sc3nc(-c4ccco4)c4c(c3c2n1)CCC4,36.6
N=C1/C(=C/c2coc3ccccc3c2=O)C(=O)N=C2SC(c3ccco3)=NN12,37.9
CCC(=O)OC1(C)C(=O)C2=COC(c3ccc(OC)cc3)=CC2=C(Br)C1=O (stereo not drawn),45.5
O=C(O)c1ccc2ncsc2c1,40.7
Cc1cccc(NC2=C/C(=N/S(=O)(=O)c3cccs3)c3ccccc3C2=O)c1,53.1
COc1ccc(NC(=O)Cc2c[nH]c3ccccc23)cc1S(=O)(=O)N1CCCCC1,48.7
COc1cc(SC#N)ccc1N=Cc1c(C)[nH]n(-c2ccc(Cl)cc2)c1=O,-40.7*
Cc1ccc(C(=O)c2c(C)oc3c2C(=O)C(=O)c2ccccc2-3)cc1,48.4
CN(C)c1ncc(C2=C(Cl)C(=O)C(N3CCCC3)=C(Cl)C2=O)s1,35.1
CCc1ccc2c(c1)C(NC(C)=O)C(=O)N2CCN1CCOCC1 (stereo not drawn),80.1
Nc1ccc(S(=O)(=O)c2cc(O)c3ccccc3c2O)cc1,54.9
Cc1cc2nnc(SCC(=O)Nc3cc(S(=O)(=O)N4CCOCC4)ccc3Cl)n2c2ccccc12,47.8
C=CCNC(=S)N/N=C(\C)c1ccccn1,-43.5*
C[c-]1[c-](C)[c-](C)[c-](C)[c-]1C.[Fe].c1cc2nccc(N3CCCC3)[c-]2c1 (stereo not drawn),48.5
Oc1ccc2ccccc2c1C=NC1CCCCC1,35.2
COC(=O)CCC(=O)OC1(C)C(=O)C2=COC(c3ccc(OC)cc3)=CC2=C(Br)C1=O (stereo not drawn),36.7
Cc1cc2nc3ccc(=[N+](C)C)cc-3sc2cc1N,46.9
SMILES,HKDC1 activator
COCCNc1ccc([N+](=O)[O-])cc1C(=O)Nc1cccc(C)n1,-57.6*
COC1=CC(=O)c2c(ccc3ncnc(N)c23)C1=O,87.1
CCc1nn2c(=O)cc(COc3ccc(/C=C4\C(=N)N5N=C(C)SC5=NC4=O)cc3)nc2s1,58.2
CCOC(=O)C1=C(Cc2ccc(F)cc2)C(=O)c2ccccc2C1=O,72.7
CCOc1ccc2nc3cc(N=Nc4ccc(N)nc4N)ccc3c(N)c2c1,37.3
O=c1[nH][nH]c2c(N=Cc3ccccc3O)ccc(F)c12,37.7
CC1(C)CC[C@]2(C(=O)n3ccnc3)CC[C@]3(C)[C@H](C(=O)C=C4[C@@]5(C)C=C(C#N)C(=O)C(C)(C)[C@@H]5CC[C@]43C)[C@@H]2C1,47.9
COc1ccccc1N(CC(=O)N/N=C/c1c(O)ccc2ccccc12)S(C)(=O)=O,-40.2*
O=C(O)c1cc(O)c2c(c1)[C@@H]([C@H]1c3cc(C(=O)O)cc(O)c3C(=O)c3c(O[C@@H]4O[C@H](CO)[C@@H](O)[C@H](O)[C@H]4O)cccc31)c1cccc(O[C@@H]3O[C@H](CO)[C@@H](O)[C@H](O)[C@H]3O)c1C2=O,79.8
CCOC(=O)c1cc(-c2ccc(/C=C3/C(=O)N(c4ccc(C(=O)O)cc4)N=C3C)o2)ccc1Cl,42.5
O=C(NCCC(=O)N1CCCC(C(F)(F)F)C1)c1ccc(Br)cc1 (stereo not drawn),36.2
CCCCNCCOCCOc1ccccc1-c1ccccc1,-58.9*
O=C1C(C2=C(O)c3ccccc3C2=O)=Nc2ccccc21,-242.4*
CC(=O)NC1C(=O)N(CCN2CCOCC2)c2ccc(Br)cc21 (stereo not drawn),80.8
COC(=O)c1ccc(CCc2cc(O)c(Br)cc2O)cc1,69.1
COc1ccc(CN2CCn3nc(C(=O)NC(C)C)cc3C2=O)cc1,-74.6*
